Measurements from ChEMBL document CHEMBL1681730, “17,20-lyase inhibitors. Part 4: design, synthesis and structure-activity relationships of naphthylmethylimidazole derivatives as novel 17,20-lyase inhibitors” (Bioorg Med Chem, 2011).

Experiments:
[1] = molecular target: Cytochrome P450 2C9 (Homo sapiens, UniProt P11712); experiment: Inhibition of human CYP2C9; type: ADME
How it was run: (§1)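 Microsomes from human B-lymphoblastoid cells expressing one CYP isoform, with inhibitor at 3, 10 and 30 µmol/L. Buffer 80 mmol/L phosphate pH 7.4 (Tris-HCl pH 7.4 for CYP2C9) with 10 mmol/L MgCl2 and a NADPH-regenerating system. Inhibitor and substrate preincubated 5 min at 37 °C, then microsomes added to start. Marker reactions: tolbutamide hydroxylation (CYP2C8, CYP2C9), bufuralol 1'-hydroxylation (CYP2D6). Control was methanol alone.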

[2] = AUC (0 to 24 hrs) in Crl:CD(SD)IGS rat at 1 mg/kg, iv by HPLC analysis; type: ADME, organism-based; parameters: time < 24 hr, dose 1 mg/kg, route intravenous; details: plasma
How it was run: (§2)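 Male non-fasted 8-week-old rats, n = 3; 1 mg/kg IV or 10 mg/kg oral. Plasma sampled at 5, 10, 15, 30 min and 1, 2, 4, 8, 24 h after IV dosing, or at 15, 30 min and 1, 2, 4, 8, 24 h after oral dosing. Plasma deproteinized with acetonitrile, dried under N₂, taken up in mobile phase, and analysed by reverse-phase HPLC on an ODS column.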

[3] = molecular target: Cytochrome P450 3A4 (Homo sapiens, UniProt P08684); experiment: Inhibition of human CYP3A4; type: ADME
Chain of Cytochrome P450 3A4 (P08684 whole entry): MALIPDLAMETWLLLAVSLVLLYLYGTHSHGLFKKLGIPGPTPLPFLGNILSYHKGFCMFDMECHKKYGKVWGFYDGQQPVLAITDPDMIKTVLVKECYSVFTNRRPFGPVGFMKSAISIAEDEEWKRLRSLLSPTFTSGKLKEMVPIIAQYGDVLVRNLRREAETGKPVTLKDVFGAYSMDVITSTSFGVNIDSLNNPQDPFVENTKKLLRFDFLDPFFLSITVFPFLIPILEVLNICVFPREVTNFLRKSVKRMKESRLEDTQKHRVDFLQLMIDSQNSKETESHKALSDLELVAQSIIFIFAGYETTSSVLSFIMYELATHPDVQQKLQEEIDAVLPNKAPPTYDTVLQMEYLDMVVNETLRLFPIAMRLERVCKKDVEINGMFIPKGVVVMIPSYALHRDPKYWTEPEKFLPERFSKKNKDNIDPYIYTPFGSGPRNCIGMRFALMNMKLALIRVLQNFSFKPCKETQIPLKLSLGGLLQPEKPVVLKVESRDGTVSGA

[4] = molecular target: Cytochrome P450 2D6 (Homo sapiens, UniProt P10635); experiment: Inhibition of human CYP2D6; type: ADME; how it was run: as §1
Chain of Cytochrome P450 2D6 (P10635 whole entry): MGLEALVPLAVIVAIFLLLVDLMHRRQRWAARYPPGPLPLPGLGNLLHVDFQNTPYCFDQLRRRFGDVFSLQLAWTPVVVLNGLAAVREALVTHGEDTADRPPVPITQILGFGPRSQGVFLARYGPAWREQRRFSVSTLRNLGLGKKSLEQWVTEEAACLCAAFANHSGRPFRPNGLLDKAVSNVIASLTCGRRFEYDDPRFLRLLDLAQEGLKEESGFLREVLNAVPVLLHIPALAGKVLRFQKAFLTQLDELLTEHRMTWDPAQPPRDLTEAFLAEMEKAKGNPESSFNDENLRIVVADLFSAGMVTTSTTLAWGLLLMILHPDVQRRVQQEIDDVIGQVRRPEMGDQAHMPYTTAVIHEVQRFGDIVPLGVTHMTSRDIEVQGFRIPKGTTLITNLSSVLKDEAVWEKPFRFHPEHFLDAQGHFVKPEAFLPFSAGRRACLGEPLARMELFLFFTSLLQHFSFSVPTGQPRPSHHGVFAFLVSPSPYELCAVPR

[5] = AUC (0 to 24 hrs) in Crl:CD(SD)IGS rat at 10 mg/kg, po by HPLC analysis; type: ADME, organism-based; parameters: time < 24 hr, dose 10 mg/kg, route oral; details: plasma; how it was run: as §2
[6] = molecular target: T1, Cytochrome P450c11B3 (Rattus norvegicus, UniProt Q64546); experiment: Inhibition of 11-hydroxylase activity in Sprague-Dawley rat adrenal gland; type: tissue-based
T1 sequence (Q64546 whole entry): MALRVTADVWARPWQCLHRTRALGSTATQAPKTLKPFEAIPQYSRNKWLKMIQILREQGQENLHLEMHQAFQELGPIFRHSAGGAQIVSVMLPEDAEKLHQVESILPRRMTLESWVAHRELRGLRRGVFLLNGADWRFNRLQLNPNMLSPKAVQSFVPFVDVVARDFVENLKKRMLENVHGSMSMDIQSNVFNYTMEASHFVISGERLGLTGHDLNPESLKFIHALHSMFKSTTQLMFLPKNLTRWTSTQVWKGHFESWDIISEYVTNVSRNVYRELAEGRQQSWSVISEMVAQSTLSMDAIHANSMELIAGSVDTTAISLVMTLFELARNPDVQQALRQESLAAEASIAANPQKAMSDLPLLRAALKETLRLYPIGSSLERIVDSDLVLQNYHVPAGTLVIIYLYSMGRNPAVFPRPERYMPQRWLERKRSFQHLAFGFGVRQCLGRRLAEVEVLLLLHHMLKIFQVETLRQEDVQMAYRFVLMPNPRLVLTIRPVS
How it was run: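 Mitochondrial fraction from SD rat adrenal glands, 4 µg protein, in 200 mM mannitol, 4.5 mM HEPES, 2.3 mM K phosphate pH 7.4, 0.1 mM EDTA, 0.03% BSA, 4.5 mM NADPH, 11 mM CaCl2. Substrate 10 nM [1,2-3H]-11-deoxycortisol. Test compound 1–1000 nM, diluted in DMF. Incubated 30 min at 37 °C, stopped with ethyl acetate. Final concentrations.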

[7] = molecular target: T2, Cytochrome P450 2C8 (Homo sapiens, UniProt P10632); experiment: Inhibition of human CYP2C8; type: ADME; how it was run: as §1
T2 sequence (P10632 whole entry): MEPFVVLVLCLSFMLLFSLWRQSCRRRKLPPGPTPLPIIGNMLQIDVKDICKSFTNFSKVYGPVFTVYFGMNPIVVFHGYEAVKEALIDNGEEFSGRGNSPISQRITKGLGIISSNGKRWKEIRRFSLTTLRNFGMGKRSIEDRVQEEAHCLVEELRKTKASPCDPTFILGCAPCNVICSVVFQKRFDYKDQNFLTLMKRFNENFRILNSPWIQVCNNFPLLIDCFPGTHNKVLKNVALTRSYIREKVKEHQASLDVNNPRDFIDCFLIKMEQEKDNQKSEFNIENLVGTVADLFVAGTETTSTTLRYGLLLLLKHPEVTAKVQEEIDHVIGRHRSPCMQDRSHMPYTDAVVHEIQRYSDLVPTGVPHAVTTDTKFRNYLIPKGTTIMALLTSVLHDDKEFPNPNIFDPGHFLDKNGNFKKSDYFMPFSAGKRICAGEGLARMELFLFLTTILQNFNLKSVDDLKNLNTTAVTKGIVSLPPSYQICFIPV

[8] = molecular target: T3, Steroid 17-alpha-hydroxylase/17,20 lyase (Rattus norvegicus, UniProt P11715); experiment: Inhibition of 17,20 lyase activity in Sprague-Dawley rat testicular microsomes; parameters: species or system Testis
T3 sequence (P11715 whole entry): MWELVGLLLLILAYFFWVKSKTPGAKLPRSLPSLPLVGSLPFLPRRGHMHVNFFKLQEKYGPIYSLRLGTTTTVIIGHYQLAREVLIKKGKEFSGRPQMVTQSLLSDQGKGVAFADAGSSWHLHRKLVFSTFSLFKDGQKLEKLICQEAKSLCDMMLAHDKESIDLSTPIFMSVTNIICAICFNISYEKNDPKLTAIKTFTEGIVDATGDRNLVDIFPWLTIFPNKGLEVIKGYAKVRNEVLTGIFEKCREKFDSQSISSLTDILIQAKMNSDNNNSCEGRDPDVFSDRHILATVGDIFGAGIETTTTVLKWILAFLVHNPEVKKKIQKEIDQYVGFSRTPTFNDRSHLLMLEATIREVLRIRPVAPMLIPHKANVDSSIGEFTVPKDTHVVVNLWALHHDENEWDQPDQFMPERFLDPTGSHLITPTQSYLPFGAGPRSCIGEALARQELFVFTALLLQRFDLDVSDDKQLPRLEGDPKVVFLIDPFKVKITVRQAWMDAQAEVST
How it was run: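 Testicular microsomes from 13-week-old male SD rats (7 µg protein) in 75 mM phosphate buffer, pH 7.4, with 10 nM [1,2-3H]-17α-hydroxyprogesterone, 5 mM NADPH, and 1–1000 nM test compound (all final). Compounds were diluted in DMF and then in water. Incubation ran 15 min at 37 °C and was stopped with ethyl acetate. IC50 is the concentration that halves product formation.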

[9] = Tmax in Crl:CD(SD)IGS rat at 10 mg/kg, po by HPLC analysis; type: ADME, organism-based; parameters: dose 10 mg/kg, route oral; details: in vivo
How it was run: (§3)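 Non-fasted male Crl:CD(SD)IGS rats, 8 weeks old, n = 3. Dosed 1 mg/kg iv or 10 mg/kg po. Plasma sampled at 5 (iv only), 10 (iv only), 15, 30 min and 1, 2, 4, 8, 24 h. Plasma deproteinized with acetonitrile, supernatant dried under N2, taken up in mobile phase and analysed by HPLC on an ODS column. […] Mean ± SD.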

[10] = Oral bioavailability in Crl:CD(SD)IGS rat at 10 mg/kg by HPLC analysis; type: ADME, organism-based; details: in vivo; how it was run: as §3
[11] = Cmax in Crl:CD(SD)IGS rat at 10 mg/kg, po by HPLC analysis; type: ADME, organism-based; parameters: dose 10 mg/kg, route oral; details: in vivo; how it was run: as §3
[12] = molecular target: T4, Steroid 17-alpha-hydroxylase/17,20 lyase (Homo sapiens, UniProt P05093); experiment: Inhibition of 17,20 lyase activity in human
T4 sequence (P05093 whole entry): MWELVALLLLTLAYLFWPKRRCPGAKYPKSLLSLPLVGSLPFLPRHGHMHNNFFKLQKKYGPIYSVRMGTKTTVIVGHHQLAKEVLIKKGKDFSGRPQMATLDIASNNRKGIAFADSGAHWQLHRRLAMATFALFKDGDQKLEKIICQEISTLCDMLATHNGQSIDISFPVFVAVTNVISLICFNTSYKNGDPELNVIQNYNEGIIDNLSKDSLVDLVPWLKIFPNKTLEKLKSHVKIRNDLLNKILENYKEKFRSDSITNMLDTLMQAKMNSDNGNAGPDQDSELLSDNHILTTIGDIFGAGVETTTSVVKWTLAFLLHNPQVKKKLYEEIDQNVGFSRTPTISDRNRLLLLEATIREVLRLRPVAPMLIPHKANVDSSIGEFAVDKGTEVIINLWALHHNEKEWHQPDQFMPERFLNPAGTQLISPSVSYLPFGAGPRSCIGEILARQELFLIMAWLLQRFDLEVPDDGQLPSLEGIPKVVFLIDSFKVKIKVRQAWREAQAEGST
How it was run: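 Recombinant P450c17 (0.5 pmol) with cytochrome b5 (0.5 pmol) and NADPH-P450 reductase (20.8 ng) in 75 mM phosphate pH 7.4 with 1 mM MgCl2. Substrate 10 nM [1,2-3H]-17α-hydroxypregnenolone, 5 mM NADPH, compound 1–1000 nM. Incubated 15 min at 37 °C, ethyl acetate extraction, DHEA separated from substrate by silica TLC (cyclohexane–ethyl acetate 3:2). IC50 taken as 50% reduction in product.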

Chain of Cytochrome P450 2C9 (P11712 whole entry, canonical isoform): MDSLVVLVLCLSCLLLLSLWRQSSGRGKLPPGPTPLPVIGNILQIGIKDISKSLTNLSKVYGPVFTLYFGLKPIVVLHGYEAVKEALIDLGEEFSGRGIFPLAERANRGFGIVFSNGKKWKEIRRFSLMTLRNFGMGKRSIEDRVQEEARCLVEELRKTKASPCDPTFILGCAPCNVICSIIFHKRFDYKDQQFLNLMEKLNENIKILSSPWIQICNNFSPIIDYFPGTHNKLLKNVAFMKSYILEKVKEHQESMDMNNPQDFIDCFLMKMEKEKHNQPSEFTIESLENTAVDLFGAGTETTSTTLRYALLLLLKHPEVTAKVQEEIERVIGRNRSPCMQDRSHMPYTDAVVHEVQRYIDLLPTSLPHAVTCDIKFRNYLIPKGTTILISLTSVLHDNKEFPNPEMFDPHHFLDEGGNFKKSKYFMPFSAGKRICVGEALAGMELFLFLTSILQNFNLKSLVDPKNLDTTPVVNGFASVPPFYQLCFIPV

SMILES: CC(C)[C@](O)(c1ccc2c3c(ccc2c1)C(=O)N(C)C3)c1cnc[nH]1
- IC50 [1]: < 3 µM
- AUC(0-t) at 24 h [2]: 573 ng·h/mL
- IC50 [3]: > 10 µM
- IC50 [4]: > 30 µM
- AUC(0-t) at 24 h [5]: 7320 ng·h/mL
- IC50 [6]: > 1 µM
- IC50 [7]: 28 µM
- IC50 [8]: < 0.01 µM
- Tmax [9]: 25.2 min
- bioavailability [10]: 128%
- Cmax [11]: 2940 ng/mL
- IC50 [12]: 0.019 µM
